Measured values published in ChEMBL document CHEMBL1255300, “Pharmacodynamics of the antibacterial effect and emergence of resistance to tomopenem, formerly RO4908463/CS-023, in an in vitro pharmacokinetic model of Staphylococcus aureus infection” (Antimicrob Agents Chemother, 2008).
In brackets after ≈: the same amount, converted by molar mass. Activity calls are given as the source filed them. The rule behind the calls is not given here.

What was measured:
Staphylococcus aureus [1] = experiment: Antibacterial activity against methicillin-resistant Staphylococcus aureus 33827 infected in in vitro pharmacokinetic model assessed as time required to 99.9% killing at 1500 mg, iv every 8 hrs using 10^6 CFU/ml inoculum; type: functional
Summary of the method: (§1)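 Single-compartment dilutional in vitro PK model, 10% Mueller-Hinton broth, 37°C, stirred, dilution 132 ml/h. […] Inoculum 10^6 CFU/ml (added 45 min pre-dose) or 10^8 CFU/ml (run overnight). Viable counts by spiral plating, beta-lactamase neutralization, detection limit 10^2 CFU/ml. At least triplicate.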

Staphylococcus aureus [2] = experiment: Antibacterial activity against methicillin-sensitive Staphylococcus aureus 5956 infected in in vitro pharmacokinetic model assessed as time required to 99% killing at 1500 mg, iv every 8 hrs using 10^6 CFU/ml inoculum; type: functional
Staphylococcus aureus [3] = experiment: Antibacterial activity against methicillin-resistant Staphylococcus aureus 33827 infected in in vitro pharmacokinetic model assessed as time required to 99% killing at 750 mg, iv every 8 hrs using 10^8 CFU/ml inoculum; type: functional; summary of the method: as §1
Staphylococcus aureus [4] = experiment: Antibacterial activity against methicillin-resistant Staphylococcus aureus 33827 infected in in vitro pharmacokinetic model assessed as time required to 99% killing at 1500 mg, iv every 8 hrs using 10^8 CFU/ml inoculum; type: functional; summary of the method: as §1
Staphylococcus aureus [5] = experiment: Antibacterial activity against methicillin-resistant Staphylococcus aureus 33815 infected in in vitro pharmacokinetic model assessed as time required to 99% killing at 1500 mg, iv every 8 hrs using 10^8 CFU/ml inoculum; type: functional
Summary of the method: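 T99 and T99.9 were taken as the times for the count to fall 99% or 99.9% from time 0, using serial viable counts over 48 h. Inoculum was 10^8 CFU/ml, grown overnight in the model before dosing.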

Staphylococcus aureus [6] = experiment: T>MIC for 4-log drop in count in methicillin-resistant Staphylococcus aureus 33827 in in vitro pharmacokinetic model after 24 hrs using 10^8 CFU/ml inoculum; type: functional
Staphylococcus aureus [7] = experiment: AUBKC (0 to 24 hrs) in methicillin-resistant Staphylococcus aureus 33921 infected in in vitro pharmacokinetic model at 750 mg, iv every 8 hrs using 10^6 CFU/ml inoculum; type: functional
Summary of the method: (§2)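 Single-compartment dilutional in vitro PK model at 37°C in 10% Mueller-Hinton broth, stirred, flow 132 ml/h. […] Inoculum 10^6 CFU/ml added 45 min before dosing, or 10^8 CFU/ml run overnight. Viable counts with β-lactamase neutralisation. AUBKC by log-linear trapezoidal rule, at least triplicate.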

Staphylococcus aureus [8] = experiment: AUBKC (0 to 48 hrs) in methicillin-resistant Staphylococcus aureus 33820 infected in in vitro pharmacokinetic model at 750 mg, iv every 8 hrs using 10^6 CFU/ml inoculum; type: functional; summary of the method: as §2
Staphylococcus aureus [9] = experiment: AUBKC (0 to 48 hrs) in methicillin-sensitive Staphylococcus aureus 5956 infected in in vitro pharmacokinetic model at 1500 mg, iv every 8 hrs using 10^6 CFU/ml inoculum; type: functional; summary of the method: as §2
Staphylococcus aureus [10] = experiment: Antibacterial activity against methicillin-resistant Staphylococcus aureus 33815 infected in in vitro pharmacokinetic model assessed as reduction in viable count at 750 mg, iv every 8 hrs measured after 12 hrs using 10^8 CFU/ml inoculum; type: functional
Summary of the method: (§3)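 PK model at 37°C in 10% MHB. […] A 0.5 McFarland suspension (1 ml) was added and the model run overnight to reach 10^8 CFU/ml before dosing. Counts were spiral-plated on nutrient agar with β-lactamase. Change in log CFU/ml was measured from time 0; at least triplicate.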

Staphylococcus aureus [11] = experiment: Antibacterial activity against methicillin-resistant Staphylococcus aureus 33815 infected in in vitro pharmacokinetic model assessed as reduction in viable count at 750 mg, iv every 8 hrs measured after 48 hrs using 10^8 CFU/ml inoculum; type: functional; summary of the method: as §3
Staphylococcus aureus [12] = experiment: Antibacterial activity against methicillin-resistant Staphylococcus aureus 33921 by 10% MH broth method; type: functional
Summary of the method: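 MIC by CLSI broth dilution, or by broth dilution in 10% Mueller-Hinton broth at nondoubling dilutions.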

Staphylococcus aureus [13] = experiment: Antibacterial activity against methicillin-resistant Staphylococcus aureus 33922 infected in in vitro pharmacokinetic model assessed as reduction in viable count at 1500 mg, iv every 8 hrs measured after 36 hrs using 10^8 CFU/ml inoculum; type: functional
Staphylococcus aureus [14] = experiment: AUBKC (0 to 24 hrs) in methicillin-resistant Staphylococcus aureus 33815 infected in in vitro pharmacokinetic model at 750 mg, iv every 8 hrs using 10^8 CFU/ml inoculum; type: functional; summary of the method: as §2
Staphylococcus aureus [15] = experiment: AUBKC (0 to 24 hrs) in methicillin-resistant Staphylococcus aureus 33922 infected in in vitro pharmacokinetic model at 1500 mg, iv every 8 hrs using 10^8 CFU/ml inoculum; type: functional; summary of the method: as §2
Staphylococcus aureus [16] = experiment: Antibacterial activity against methicillin-resistant Staphylococcus aureus 33921 assessed as viable count at 2 times of MIC after 24 hrs using 10^6 CFU/ml inoculum; type: functional, organism-based
Staphylococcus aureus [17] = experiment: Antibacterial activity against methicillin-resistant Staphylococcus aureus 33829 in in vitro pharmacokinetic model assessed as viable count at 2 times of MIC; type: functional
Summary of the method: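 Preexposure population analysis: time-zero model samples plated on nutrient agar without drug and with drug at multiples of the 10% broth MIC. Growth reported as log CFU/ml, detection limit 2 log10.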

Staphylococcus aureus [18] = experiment: Antibacterial activity against methicillin-resistant Staphylococcus aureus 33827 in in vitro pharmacokinetic model assessed as viable count at 4 times of MIC; type: functional
Summary of the method: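 Population analysis before drug exposure (time 0). Model samples were plated on nutrient agar without drug and with tomopenem at 2×, 4× and 6× MIC (10% MHB MIC), and growth was recorded as log CFU/ml. Detection limit 2 log10.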

Staphylococcus aureus [19] = experiment: Antibacterial activity against methicillin-resistant Staphylococcus aureus 33827 infected in in vitro pharmacokinetic model assessed as reduction in viable count at 750 mg, iv every 8 hrs measured after 24 hrs using 10^6 CFU/ml inoculum; type: functional; summary of the method: as §1
Staphylococcus aureus [20] = experiment: T>MIC for 1-log drop in count in methicillin-resistant Staphylococcus aureus 33827 in in vitro pharmacokinetic model after 24 hrs using 10^6 CFU/ml inoculum; type: functional
Staphylococcus aureus [21] = experiment: T>MIC for 3-log drop in count in methicillin-resistant Staphylococcus aureus 33829 in in vitro pharmacokinetic model after 24 hrs using 10^6 CFU/ml inoculum; type: functional
Staphylococcus aureus [22] = experiment: T>MIC for 1-log drop in count in methicillin-sensitive Staphylococcus aureus 5956 in in vitro pharmacokinetic model after 24 hrs using 10^8 CFU/ml inoculum; type: functional
Staphylococcus aureus [23] = experiment: Antibacterial activity against methicillin-sensitive Staphylococcus aureus 5956 infected in in vitro pharmacokinetic model assessed as reduction in viable count at 1500 mg, iv every 8 hrs measured after 12 hrs using 10^6 CFU/ml inoculum; type: functional
Staphylococcus aureus [24] = experiment: Antibacterial activity against methicillin-sensitive Staphylococcus aureus 5956 infected in in vitro pharmacokinetic model assessed as reduction in viable count at 1500 mg, iv every 8 hrs measured after 48 hrs using 10^6 CFU/ml inoculum; type: functional
Staphylococcus aureus [25] = experiment: Antibacterial activity against methicillin-resistant Staphylococcus aureus 33820 infected in in vitro pharmacokinetic model assessed as time required to 99.9% killing at 750 mg, iv every 8 hrs using 10^6 CFU/ml inoculum; type: functional
Staphylococcus aureus [26] = experiment: Antibacterial activity against methicillin-sensitive Staphylococcus aureus 5956 infected in in vitro pharmacokinetic model assessed as time required to 99.9% killing at 1500 mg, iv every 8 hrs using 10^6 CFU/ml inoculum; type: functional

`C[C@@H](O)[C@H]1C(=O)N2C(C(=O)O)=C(S[C@H]3C[C@@H](C(=O)N4CC[C@H](NC(=O)CNC(=N)N)C4)N(C)C3)[C@H](C)[C@H]12` [TOMOPENEM] was tested, and the Time (Staphylococcus aureus [1]) was 12 h, the Time (Staphylococcus aureus [2]) was 5 h and the Time (Staphylococcus aureus [3]) was 12 h. For the same molecule, the Time (Staphylococcus aureus [4]) was 12 h, the Time (Staphylococcus aureus [5]) was 16 h and the “fT>MIC” value (Staphylococcus aureus [6]) was 79.1%. The AUBC (Staphylococcus aureus [7]) was 30.9 log10CFU/ml.hr, the AUBC (Staphylococcus aureus [8]) was 28.6 log10CFU/ml.hr and the AUBC (Staphylococcus aureus [9]) was 22.7 log10CFU/ml.hr. It also gave a log10CFU/ml (Staphylococcus aureus [10]) of 1.7, a log10CFU/ml (Staphylococcus aureus [11]) of 5 and an MIC (Staphylococcus aureus [12]) of 0.06 µg/mL (≈ 0.112 µM). The log10CFU/ml (Staphylococcus aureus [13]) was 5.2, the AUBC (Staphylococcus aureus [14]) was 100 log10CFU/ml.hr and the AUBC (Staphylococcus aureus [15]) was 100.1 log10CFU/ml.hr. The Activity (Staphylococcus aureus [16]) was “inactive”, the log10CFU/ml (Staphylococcus aureus [17]) was 5.8 and the log10CFU/ml (Staphylococcus aureus [18]) was less than 2. For the same molecule, the log10CFU/ml (Staphylococcus aureus [19]) was 3.6, the “fT>MIC” value (Staphylococcus aureus [20]) was 24.4% and the “fT>MIC” value (Staphylococcus aureus [21]) was 21.5%. The “fT>MIC” value (Staphylococcus aureus [22]) was 3.4%, the log10CFU/ml (Staphylococcus aureus [23]) was 4.4 and the log10CFU/ml (Staphylococcus aureus [24]) was 4.4. It also gave a Time (Staphylococcus aureus [25]) of 12 h and a Time (Staphylococcus aureus [26]) of 8 h.
